The values that follow come from ChEMBL document CHEMBL1155236, “Identification of biphenyl-based hybrid molecules able to decrease the intracellular level of Bcl-2 protein in Bcl-2 overexpressing leukemia cells” (J Med Chem, 2009).

Molecules are shown by their SMILES.

Common to all, as to assay type: functional, cell-based
The subject of assay [1] is HL-60. The assay is described as follows: Antiproliferative activity against human HL60 cells after 48 hrs by trypan blue method. The settings on record: HL-60, 48 h. A digest of the protocol: (§1)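 Growth inhibition read by counting cells with an automatic cell counter after 48 h of compound exposure. IC50 is the concentration inhibiting 50% of cell growth.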
Assay [2] relates to K562. As to the kind of experiment: Antiproliferative activity against human K562 cells after 48 hrs by trypan blue method. The settings on record: K562, 48 h. A digest of the protocol: as §1
Assay [3] concerns K562. As to the kind of experiment: Induction of apoptosis in human K562 cells assessed as morphological changes after 48 hrs by annexin V assay. The note with it: K562, 48 h. A digest of the protocol: (§2)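 HL60 or K562 cells treated for 48 h. Apoptosis scored by morphological assay and annexin V test. AC50 is the concentration inducing apoptosis in 50% of cells.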
Assay [4] relates to HL-60. The assay is described as follows: Induction of apoptosis in human HL60 cells assessed as morphological changes after 48 hrs by annexin V assay. The settings on record: HL-60, 48 h, read-out: AC50. A digest of the protocol:
as §2

The term IC50 denotes the concentration that gives 50% inhibition. A low value points to greater potency in that assay. In the case of `O=C1C[C@H](c2ncc[nH]2)C2(C(=O)c3ccccc3C2=O)[C@H](c2ncc[nH]2)C1`, the IC50 in the assay with HL-60 [1] and in the assay on K562 [2] was greater than 100 µM in each case.
`COc1ccc(-c2ccc([C@H]3CC(=O)C[C@@H](c4ccccc4)C34C(=O)c3ccccc3C4=O)cc2)cc1`: the IC50 in the assay on HL-60 [1] and with K562 [2] was greater than 100 µM throughout.
`O=C1C[C@H](c2ccc(O)cc2)C2(C(=O)c3ccccc3C2=O)[C@H](c2ccccc2)C1`: the results for the IC50 in the assay with HL-60 [1] and in the assay on K562 [2] were 23 µM and 25 µM, respectively.
As to `CC1(C)OC(=O)C2(C(=O)O1)[C@@H](c1c[nH]c3ccccc13)CC(=O)C[C@H]2c1ccccc1`, the IC50 with HL-60 [1] was 62 µM; in the assay with K562 [2], greater than 100 µM.
With `CC1(C)OC(=O)C2(C(=O)O1)[C@@H](c1ccc(-c3ccc(CO)cc3)cc1)CC(=O)C[C@H]2c1ccccc1`, the figures for the IC50 with HL-60 [1] and in the assay with K562 [2] were 20 µM and 38 µM, respectively.
In the case of `O=C1C[C@H](c2cnc[nH]2)C2(C(=O)c3ccccc3C2=O)[C@H](c2ccc(O)cc2)C1`, the figures for the IC50 in the assay with HL-60 [1] and in the assay with K562 [2] were 86 µM and 95 µM, respectively.
By AC50 is commonly meant the midpoint of the concentration-response curve, whichever way the signal moves. `Oc1ccc(-c2ccc(-c3cc(O)cc(O)c3)cc2)cc1` came in with an IC50 with K562 [2] of 20 µM. In addition, the AC50 in the assay with K562 [3] stood at 75 µM.
In the case of `OCc1ccc(-c2cc(O)cc(O)c2)cc1`, the IC50 with HL-60 [1] and with K562 [2] was greater than 80 µM in each case. In addition, the AC50 in the assay with HL-60 [4] and with K562 [3] (read-out: AC50) was greater than 80 µM each time.
